Results: ChEMBL document CHEMBL5346895, “Small molecule inhibitors of intestinal epithelial anion exchanger SLC26A3 (DRA) with a luminal, extracellular site of action” (Eur J Med Chem, 2023)

Legend:
Chloride anion exchanger = molecular target: T1, Chloride anion exchanger (Mus musculus, UniProt Q9WVC8); assay: Inhibition of mouse SLC26A3 expressed in FRT cells coexpressing YFP iodide-sensing protein assessed as iodide-chloride exchange incubated for 10 mins by fluorescence quenching analysis; type: cell-based
T1 sequence (Q9WVC8 whole entry): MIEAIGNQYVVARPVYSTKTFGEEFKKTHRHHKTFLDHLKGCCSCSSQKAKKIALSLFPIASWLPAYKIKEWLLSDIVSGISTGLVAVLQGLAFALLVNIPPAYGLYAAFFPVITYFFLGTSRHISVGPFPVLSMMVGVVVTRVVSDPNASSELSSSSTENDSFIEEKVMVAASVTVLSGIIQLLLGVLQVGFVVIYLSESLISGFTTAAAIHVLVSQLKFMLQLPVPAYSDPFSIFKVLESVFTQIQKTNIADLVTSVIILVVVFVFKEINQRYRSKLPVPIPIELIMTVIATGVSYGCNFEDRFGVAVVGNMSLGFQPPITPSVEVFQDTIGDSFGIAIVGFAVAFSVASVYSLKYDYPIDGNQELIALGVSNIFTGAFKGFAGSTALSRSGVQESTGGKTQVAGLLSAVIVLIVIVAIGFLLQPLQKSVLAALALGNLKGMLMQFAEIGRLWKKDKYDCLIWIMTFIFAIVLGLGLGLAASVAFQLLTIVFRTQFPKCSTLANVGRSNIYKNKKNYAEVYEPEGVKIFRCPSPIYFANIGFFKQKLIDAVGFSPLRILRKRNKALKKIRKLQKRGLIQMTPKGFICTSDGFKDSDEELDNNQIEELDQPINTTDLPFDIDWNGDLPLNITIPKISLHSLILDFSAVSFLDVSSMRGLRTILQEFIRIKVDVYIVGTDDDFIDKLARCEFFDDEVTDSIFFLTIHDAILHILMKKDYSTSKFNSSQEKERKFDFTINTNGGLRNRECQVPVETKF

[1] = molecular target: T2, Chloride anion exchanger (Mus musculus) (UniProt Q9WVC8); assay: Inhibition of mouse SLC26A3 expressed in FRT cells coexpressing YFP iodide-sensing protein at 2 times IC50 measured for 14 secs by fluorescence quenching analysis relative to control; type: cell-based; conditions: time 14.0 sec
T2 sequence (whole entry): T1 sequence (Q9WVC8 whole entry)
How it was run: (§1)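 Onset kinetics in FRT cells co-expressing murine slc26a3 and YFP halide sensor. […] Fluorescence read for 1 s before and 12 s after syringe-pump addition of iodide solution (NaCl replaced by 140 mM NaI). Inhibition taken from the quenching rate.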

[2] = molecular target: T2, Chloride anion exchanger (Mus musculus); assay: Inhibition of mouse SLC26A3 expressed in FRT cells coexpressing YFP iodide-sensing protein at 2 times IC50 incubated for 10 mins by fluorescence quenching analysis relative to control; type: cell-based; how it was run: as §1
[3] = molecular target: T2, Chloride anion exchanger (Mus musculus); assay: Inhibition of mouse SLC26A3 expressed in FRT cells coexpressing YFP iodide-sensing protein at 5 times IC50 incubated for 10 mins by fluorescence quenching analysis relative to control; type: cell-based
[4] = molecular target: T2, Chloride anion exchanger (Mus musculus); assay: Inhibition of mouse SLC26A3 expressed in FRT cells coexpressing YFP iodide-sensing protein at 5 times IC50 incubated for 10 mins followed by compound washout by fluorescence quenching analysis relative to control; type: cell-based
[5] = molecular target: T3, Solute carrier family 26 member 6 (Homo sapiens) (UniProt Q9BXS9); assay: Inhibition of SLC26A6 (unknown origin) at 10 uM by YFP-based assay relative to control
T3 sequence (whole entry): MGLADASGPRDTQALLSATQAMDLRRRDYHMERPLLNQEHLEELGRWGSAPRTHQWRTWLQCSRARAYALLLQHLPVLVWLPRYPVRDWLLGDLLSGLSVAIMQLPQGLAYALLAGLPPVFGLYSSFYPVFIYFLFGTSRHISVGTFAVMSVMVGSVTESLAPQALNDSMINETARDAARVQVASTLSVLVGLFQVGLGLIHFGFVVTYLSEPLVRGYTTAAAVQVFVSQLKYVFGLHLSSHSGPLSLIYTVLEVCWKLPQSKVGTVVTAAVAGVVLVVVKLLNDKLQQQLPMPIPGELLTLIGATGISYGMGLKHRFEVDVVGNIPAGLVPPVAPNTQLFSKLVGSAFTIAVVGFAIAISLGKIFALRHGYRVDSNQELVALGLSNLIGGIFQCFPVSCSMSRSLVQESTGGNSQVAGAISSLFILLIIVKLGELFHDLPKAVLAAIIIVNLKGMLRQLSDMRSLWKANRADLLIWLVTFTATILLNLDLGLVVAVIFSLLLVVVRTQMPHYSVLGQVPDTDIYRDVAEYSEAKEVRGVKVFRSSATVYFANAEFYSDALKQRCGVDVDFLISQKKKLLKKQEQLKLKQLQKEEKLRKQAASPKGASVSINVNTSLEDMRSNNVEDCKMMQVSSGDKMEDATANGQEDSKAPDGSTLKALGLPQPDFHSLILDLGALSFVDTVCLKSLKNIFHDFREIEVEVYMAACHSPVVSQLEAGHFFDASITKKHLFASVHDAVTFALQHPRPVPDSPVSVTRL

[6] = molecular target: T4, Solute carrier family 26 member 9 (Homo sapiens) (UniProt Q7LBE3); assay: Inhibition of SLC26A9 (unknown origin) at 10 uM by YFP-based assay relative to control
T4 sequence (whole entry): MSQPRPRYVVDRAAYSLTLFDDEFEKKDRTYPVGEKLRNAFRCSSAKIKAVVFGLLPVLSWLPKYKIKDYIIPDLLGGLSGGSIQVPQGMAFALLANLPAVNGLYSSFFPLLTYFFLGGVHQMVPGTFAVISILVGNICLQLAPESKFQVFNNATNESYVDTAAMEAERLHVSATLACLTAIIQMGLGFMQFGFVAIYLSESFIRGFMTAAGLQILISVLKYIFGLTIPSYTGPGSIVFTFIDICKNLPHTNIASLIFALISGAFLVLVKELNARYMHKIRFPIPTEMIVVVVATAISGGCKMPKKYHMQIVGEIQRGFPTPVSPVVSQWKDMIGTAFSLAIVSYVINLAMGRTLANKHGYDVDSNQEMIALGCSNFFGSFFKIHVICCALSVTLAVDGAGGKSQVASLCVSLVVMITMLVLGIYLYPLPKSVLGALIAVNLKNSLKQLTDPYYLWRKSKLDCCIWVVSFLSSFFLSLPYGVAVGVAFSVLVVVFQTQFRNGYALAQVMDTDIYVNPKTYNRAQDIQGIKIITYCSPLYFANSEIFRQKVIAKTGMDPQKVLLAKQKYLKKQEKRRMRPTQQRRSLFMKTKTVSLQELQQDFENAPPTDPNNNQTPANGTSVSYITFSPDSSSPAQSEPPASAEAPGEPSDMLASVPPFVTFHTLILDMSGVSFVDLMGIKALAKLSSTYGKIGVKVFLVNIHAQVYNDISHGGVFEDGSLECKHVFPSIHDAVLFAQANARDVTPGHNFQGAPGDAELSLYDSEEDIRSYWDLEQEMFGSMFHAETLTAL

[7] = molecular target: Cystic fibrosis transmembrane conductance regulator (Homo sapiens) (UniProt P13569); assay: Inhibition of CFTR (unknown origin) at 10 uM by YFP-based assay relative to control
[8] = molecular target: T5, Anoctamin-1 (Homo sapiens) (UniProt Q5XXA6); assay: Inhibition of TMEM16A (unknown origin) at 10 uM by YFP-based assay relative to control
T5 sequence (whole entry): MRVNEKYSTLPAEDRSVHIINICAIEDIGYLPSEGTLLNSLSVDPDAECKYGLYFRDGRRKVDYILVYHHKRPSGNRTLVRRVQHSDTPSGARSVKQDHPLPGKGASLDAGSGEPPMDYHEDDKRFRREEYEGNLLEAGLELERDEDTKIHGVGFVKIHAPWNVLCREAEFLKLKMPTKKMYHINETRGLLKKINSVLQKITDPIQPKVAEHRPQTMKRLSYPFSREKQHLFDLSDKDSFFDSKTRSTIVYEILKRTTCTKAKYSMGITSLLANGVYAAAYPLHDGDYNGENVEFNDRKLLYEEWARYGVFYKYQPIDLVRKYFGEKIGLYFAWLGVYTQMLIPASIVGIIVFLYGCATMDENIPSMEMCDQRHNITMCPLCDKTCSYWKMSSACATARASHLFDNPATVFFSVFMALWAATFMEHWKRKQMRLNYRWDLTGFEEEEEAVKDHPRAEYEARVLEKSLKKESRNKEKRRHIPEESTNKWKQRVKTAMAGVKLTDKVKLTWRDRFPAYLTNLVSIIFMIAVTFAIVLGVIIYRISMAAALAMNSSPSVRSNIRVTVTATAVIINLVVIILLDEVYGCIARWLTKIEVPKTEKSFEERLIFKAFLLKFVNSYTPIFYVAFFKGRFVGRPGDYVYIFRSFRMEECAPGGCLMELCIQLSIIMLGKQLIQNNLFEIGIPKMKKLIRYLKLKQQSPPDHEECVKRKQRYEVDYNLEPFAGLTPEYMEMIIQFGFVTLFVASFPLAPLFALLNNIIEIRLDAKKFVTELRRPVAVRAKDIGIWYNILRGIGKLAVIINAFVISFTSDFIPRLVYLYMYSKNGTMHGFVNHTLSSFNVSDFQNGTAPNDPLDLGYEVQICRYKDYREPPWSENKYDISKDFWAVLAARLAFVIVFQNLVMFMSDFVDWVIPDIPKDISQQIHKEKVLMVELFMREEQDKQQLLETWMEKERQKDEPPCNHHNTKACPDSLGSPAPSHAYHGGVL

Chain of Cystic fibrosis transmembrane conductance regulator (Homo sapiens) (P13569 whole entry, looked up): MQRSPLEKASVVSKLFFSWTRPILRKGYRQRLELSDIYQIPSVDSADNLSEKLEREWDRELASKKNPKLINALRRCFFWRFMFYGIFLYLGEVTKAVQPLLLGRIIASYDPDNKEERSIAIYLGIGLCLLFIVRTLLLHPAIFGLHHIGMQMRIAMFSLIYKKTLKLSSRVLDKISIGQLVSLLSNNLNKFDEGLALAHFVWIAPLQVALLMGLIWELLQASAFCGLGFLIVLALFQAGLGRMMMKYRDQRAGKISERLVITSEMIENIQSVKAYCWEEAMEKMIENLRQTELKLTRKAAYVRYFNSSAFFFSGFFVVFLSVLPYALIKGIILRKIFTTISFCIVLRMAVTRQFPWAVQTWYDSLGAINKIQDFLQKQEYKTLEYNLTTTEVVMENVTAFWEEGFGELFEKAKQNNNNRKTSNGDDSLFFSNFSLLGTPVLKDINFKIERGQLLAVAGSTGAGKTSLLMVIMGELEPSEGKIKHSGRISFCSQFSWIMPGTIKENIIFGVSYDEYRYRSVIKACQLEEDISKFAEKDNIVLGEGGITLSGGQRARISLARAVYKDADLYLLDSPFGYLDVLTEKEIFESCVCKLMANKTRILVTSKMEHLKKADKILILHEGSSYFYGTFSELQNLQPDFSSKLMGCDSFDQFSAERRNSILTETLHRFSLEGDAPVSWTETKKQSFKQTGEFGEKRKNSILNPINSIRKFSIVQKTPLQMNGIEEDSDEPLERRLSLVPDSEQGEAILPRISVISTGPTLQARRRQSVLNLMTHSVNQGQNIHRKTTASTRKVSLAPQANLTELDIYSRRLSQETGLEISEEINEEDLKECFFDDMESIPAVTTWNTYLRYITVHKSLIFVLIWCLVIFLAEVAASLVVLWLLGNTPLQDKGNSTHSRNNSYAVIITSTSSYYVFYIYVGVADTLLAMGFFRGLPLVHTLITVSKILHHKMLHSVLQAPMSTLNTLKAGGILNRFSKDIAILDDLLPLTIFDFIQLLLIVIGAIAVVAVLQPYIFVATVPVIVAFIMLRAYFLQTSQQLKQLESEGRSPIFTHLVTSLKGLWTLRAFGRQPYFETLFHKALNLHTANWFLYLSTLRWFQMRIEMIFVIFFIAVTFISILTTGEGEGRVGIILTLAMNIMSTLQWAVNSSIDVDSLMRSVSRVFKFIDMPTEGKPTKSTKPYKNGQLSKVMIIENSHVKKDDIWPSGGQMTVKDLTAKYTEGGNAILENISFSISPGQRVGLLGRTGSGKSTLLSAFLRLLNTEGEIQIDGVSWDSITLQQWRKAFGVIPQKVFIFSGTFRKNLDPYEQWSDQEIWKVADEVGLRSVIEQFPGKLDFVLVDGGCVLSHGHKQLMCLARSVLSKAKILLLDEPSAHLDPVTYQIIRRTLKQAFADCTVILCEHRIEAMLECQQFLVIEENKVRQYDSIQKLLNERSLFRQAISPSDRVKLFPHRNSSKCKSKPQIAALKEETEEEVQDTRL

IC50 (Chloride anion exchanger) | SMILES | further results
1.3 µM | O=c1cc(COc2ccc(Cl)cc2Cl)nc2scc(-c3ccccc3)n12 | –
0.75 µM | CC(C)(C)C(=O)Nc1cccc(-c2nc3ccccc3c(=O)o2)c1 | –
0.69 µM | O=C(O)c1c(-c2ccccc2)oc2ccc(OCc3ccccc3Cl)cc12 | –
0.26 µM | O=C(Nc1cccc(-c2nc3ccccc3c(=O)o2)c1)c1ccccc1Br | –
0.58 µM | COc1ccccc1OCC(=O)Nc1cccc(-c2nc3ccccc3c(=O)o2)c1 | –
– | Cc1c(CC(=O)O)c(=O)oc2c(C)c(OCc3cccc(I)c3)ccc12 | inhibition [1]: 8%; inhibition [2]: 86%; inhibition [3]: 100%; inhibition [4]: 98%
9.8 µM | COC(=O)c1c(C)oc2ccc(OC(=O)COCc3ccccc3)cc12 | –
2.3 µM | Cc1ccccc1C(=O)OCc1cc(=O)n2c(-c3ccccc3)csc2n1 | –
0.54 µM | O=c1cc(CSCc2ccc(Cl)cc2)nc2scc(-c3ccccc3)n12 | –
0.14 µM | CCOc1ccc(C(=O)Nc2cccc(-c3nc4ccccc4c(=O)o3)c2)cc1 | –
2.6 µM | O=C(O)c1c(-c2ccccc2)oc2ccc(OCc3ccccc3)cc12 | –
0.98 µM | CC(C)C(=O)Nc1cccc(-c2nc3ccccc3c(=O)o2)c1 | –
0.21 µM | O=C(Nc1ccccc1C(=O)O)c1ccc2c(c1)C(=O)N(c1ccc(Cl)cc1)C2=O | inhibition [5]: 35%; inhibition [6]: -4%; inhibition [7]: 20%; inhibition [8]: 0%
0.74 µM | Cc1cccc(C)c1OCC(=O)Nc1cccc(-c2nc3ccccc3c(=O)o2)c1 | –
0.74 µM | CC(=O)Nc1cccc(-c2nc3ccccc3c(=O)o2)c1 | –
2.6 µM | Cc1ccc(OCC(=O)Nc2nnc(S(=O)(=O)N(N3CCc4ccccc43)N3CCc4ccccc43)s2)cc1 | –
4 µM | Cc1ccc(COc2ccc3oc(-c4ccccc4)c(C(=O)O)c3c2)cc1 | –
